Experiments:
[1] = tested on: P-glycoprotein; experiment: Permeability assessed as human P-glycoprotein-mediated transport across apical to basolateral side expressed in pig LLC-PK1 cells at 500 uM by liquid scintillation counting; assay type: ADME, cell-based
[2] = molecular target: ATP-binding cassette sub-family C member 2 (Homo sapiens, UniProt Q92887); experiment: Inhibition of human MRP2 expressed in MDCK2 cells assessed as reduction of [3H]E217betaG substrate transport up to 100 uM by liquid scintillation counting; assay type: ADME, cell-based; settings: mdck-ii
Outline: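 Membrane vesicles made from MDCKII cells expressing BCRP or MRP2, and from parental cells (1 μg/μL protein). Run in Tris-sucrose buffer, pH 7.4, with 10 mM MgCl2, creatine phosphokinase and ATP, or AMP as control. Substrates: 0.035 μM [3H]E-sul for BCRP, 2 min; 0.033 μM [3H]E217βG for MRP2, 5 min; both at 37 °C. Stopped ice-cold, filtered, and counted by scintillation.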

[3] = tested on: P-glycoprotein; experiment: Permeability assessed as human P-glycoprotein-mediated transport of basolateral to apical side in pig LLC-PK1 cells by measuring nontransporter-related passive membrane permeability by Transwell experiment/liquid scintillation counting; assay type: ADME, cell-based; settings: read-out: permeability
[4] = molecular target: T1, OCTN1 (SLC22A4) (Homo sapiens, UniProt Q9H015); experiment: Inhibition of OCTN1 (unknown origin) expressed in HEK293 cells assessed as reduction of [3H]ergothioneine substrate uptake at 100 uM by liquid scintillation counting; assay type: cell-based; settings: HEK293 cells expressing OCTN1, probe [3H]ergothioneine
T1 sequence (Q9H015 whole entry): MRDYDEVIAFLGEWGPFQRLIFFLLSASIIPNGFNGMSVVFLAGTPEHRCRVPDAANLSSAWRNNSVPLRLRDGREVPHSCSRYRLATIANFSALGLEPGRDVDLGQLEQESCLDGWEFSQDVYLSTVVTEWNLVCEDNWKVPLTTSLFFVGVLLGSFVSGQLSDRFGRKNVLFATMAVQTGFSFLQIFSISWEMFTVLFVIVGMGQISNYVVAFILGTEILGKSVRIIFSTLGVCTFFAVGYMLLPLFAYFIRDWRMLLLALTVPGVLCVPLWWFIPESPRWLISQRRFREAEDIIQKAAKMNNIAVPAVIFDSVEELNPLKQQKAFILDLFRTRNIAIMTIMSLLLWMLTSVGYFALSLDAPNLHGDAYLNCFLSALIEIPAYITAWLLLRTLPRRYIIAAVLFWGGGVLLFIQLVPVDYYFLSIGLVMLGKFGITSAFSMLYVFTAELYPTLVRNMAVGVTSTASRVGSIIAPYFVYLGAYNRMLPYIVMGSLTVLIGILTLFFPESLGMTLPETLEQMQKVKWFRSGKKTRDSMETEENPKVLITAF
Outline: (§1)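 HEK293 cells transiently transfected with OAT, OATP or OCT plasmid (FuGENE6; 24 h, then 24 h more with sodium butyrate), or stable OCTN1/OCTN2 lines; vector-transfected cells as control. Washed, preincubated 15–60 min at 37 °C in modified Krebs-Henseleit/25 mM HEPES buffer. Uptake of radiolabelled substrate, 100 µM inhibitor. Cells lysed in NaOH and counted by scintillation; counts normalised to medium radioactivity and Lowry protein; vector uptake subtracted.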

[5] = tested on: P-glycoprotein; experiment: Permeability assessed as human P-glycoprotein-mediated active membrane transport by measuring apical to basolateral side expressed in pig LLC-PK1 cells by Transwell experiment/liquid scintillation counting; assay type: ADME, cell-based; settings: read-out: permeability
[6] = Drug uptake in human intestine at 5 mg, po; assay type: ADME, tissue-based; settings: in vivo
[7] = Permeability assessed as human P-glycoprotein-mediated transport across apical to basolateral side expressed in pig LLC-PK1 cells by measuring membrane permeability time by Transwell experiment/liquid scintillation counting; assay type: ADME, cell-based
[8] = tested on: P-glycoprotein; experiment: Permeability assessed as human P-glycoprotein-mediated active membrane transport by measuring basolateral to apical side expressed in pig LLC-PK1 cells by Transwell experiment/liquid scintillation counting; assay type: ADME, cell-based; settings: read-out: permeability
[9] = molecular target: T2, Solute carrier organic anion transporter family member 1B3 (Homo sapiens, UniProt Q9NPD5); experiment: Inhibition of OATP1B3 (unknown origin) expressed in HEK293 cells assessed as reduction of [3H]CCK8 substrate uptake at 100 uM by liquid scintillation counting; assay type: ADME, cell-based; settings: hek293, 100 µM; outline: as §1
T2 sequence (Q9NPD5 whole entry): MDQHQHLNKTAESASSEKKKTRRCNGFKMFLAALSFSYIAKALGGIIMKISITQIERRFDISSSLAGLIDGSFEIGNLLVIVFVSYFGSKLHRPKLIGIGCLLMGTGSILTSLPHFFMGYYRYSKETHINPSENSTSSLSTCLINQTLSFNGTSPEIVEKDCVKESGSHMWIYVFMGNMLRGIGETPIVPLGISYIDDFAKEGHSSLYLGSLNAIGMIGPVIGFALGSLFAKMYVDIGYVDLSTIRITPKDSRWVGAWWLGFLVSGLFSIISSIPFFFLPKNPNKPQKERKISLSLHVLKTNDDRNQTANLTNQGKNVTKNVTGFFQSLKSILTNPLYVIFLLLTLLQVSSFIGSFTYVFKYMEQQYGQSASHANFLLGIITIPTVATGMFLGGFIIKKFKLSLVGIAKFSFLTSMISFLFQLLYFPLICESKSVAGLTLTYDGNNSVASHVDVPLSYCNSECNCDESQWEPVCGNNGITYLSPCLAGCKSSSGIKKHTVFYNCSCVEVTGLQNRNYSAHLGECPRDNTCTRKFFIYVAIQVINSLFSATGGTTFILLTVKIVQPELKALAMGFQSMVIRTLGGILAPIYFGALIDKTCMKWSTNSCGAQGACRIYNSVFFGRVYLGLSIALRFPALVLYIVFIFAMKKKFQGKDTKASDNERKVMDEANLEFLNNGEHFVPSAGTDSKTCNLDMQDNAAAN

[10] = Inhibition of human P-glycoprotein expressed in pig LLC-PK1 cells assessed as reduction of [3H]digoxin substrate transport from basolateral to apical side by liquid scintillation counting; assay type: ADME, cell-based

Sequence of ATP-binding cassette sub-family C member 2 (Q92887 whole entry): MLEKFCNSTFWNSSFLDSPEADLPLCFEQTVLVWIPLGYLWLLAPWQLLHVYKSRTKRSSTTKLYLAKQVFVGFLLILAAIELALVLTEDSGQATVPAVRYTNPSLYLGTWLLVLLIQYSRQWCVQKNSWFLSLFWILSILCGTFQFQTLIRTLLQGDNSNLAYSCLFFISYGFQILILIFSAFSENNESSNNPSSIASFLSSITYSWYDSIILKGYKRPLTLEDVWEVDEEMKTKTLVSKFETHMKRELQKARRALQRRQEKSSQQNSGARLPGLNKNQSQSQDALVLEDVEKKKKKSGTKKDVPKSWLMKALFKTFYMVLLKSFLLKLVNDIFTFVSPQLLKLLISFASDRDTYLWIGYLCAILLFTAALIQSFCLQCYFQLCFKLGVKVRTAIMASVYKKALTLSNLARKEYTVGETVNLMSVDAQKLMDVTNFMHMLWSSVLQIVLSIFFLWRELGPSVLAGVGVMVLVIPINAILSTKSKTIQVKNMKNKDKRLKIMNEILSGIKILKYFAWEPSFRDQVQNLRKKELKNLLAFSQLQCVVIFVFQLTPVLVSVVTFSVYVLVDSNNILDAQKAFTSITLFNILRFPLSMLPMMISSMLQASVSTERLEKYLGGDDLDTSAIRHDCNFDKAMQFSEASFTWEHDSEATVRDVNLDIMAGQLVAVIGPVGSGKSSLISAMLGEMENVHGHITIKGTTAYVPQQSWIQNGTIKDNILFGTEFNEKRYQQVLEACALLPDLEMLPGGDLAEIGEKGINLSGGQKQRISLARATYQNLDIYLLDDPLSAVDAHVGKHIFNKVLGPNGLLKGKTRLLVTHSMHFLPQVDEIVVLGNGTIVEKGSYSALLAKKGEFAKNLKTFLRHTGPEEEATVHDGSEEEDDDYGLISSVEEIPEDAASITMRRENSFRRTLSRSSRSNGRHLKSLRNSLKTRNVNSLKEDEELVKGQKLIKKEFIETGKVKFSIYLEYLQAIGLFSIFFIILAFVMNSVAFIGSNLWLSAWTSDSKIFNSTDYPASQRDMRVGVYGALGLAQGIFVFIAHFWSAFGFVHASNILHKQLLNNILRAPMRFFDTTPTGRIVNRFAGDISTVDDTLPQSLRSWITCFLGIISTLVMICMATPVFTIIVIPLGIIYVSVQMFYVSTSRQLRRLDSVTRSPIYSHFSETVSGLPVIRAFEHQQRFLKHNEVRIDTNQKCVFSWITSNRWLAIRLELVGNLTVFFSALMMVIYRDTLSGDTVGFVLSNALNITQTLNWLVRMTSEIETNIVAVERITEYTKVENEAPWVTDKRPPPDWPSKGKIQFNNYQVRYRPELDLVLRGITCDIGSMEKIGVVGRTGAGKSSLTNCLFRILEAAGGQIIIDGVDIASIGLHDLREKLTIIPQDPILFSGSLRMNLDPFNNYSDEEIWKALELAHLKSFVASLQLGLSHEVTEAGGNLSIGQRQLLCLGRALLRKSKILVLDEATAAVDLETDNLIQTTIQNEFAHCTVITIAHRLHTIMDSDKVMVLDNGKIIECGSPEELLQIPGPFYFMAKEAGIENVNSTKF

**Q.** Which Papp A→B at 500 µM [1] does the source give for `CC#CCn1c(N2CCC[C@@H](N)C2)nc2c1c(=O)n(Cc1nc(C)c3ccccc3n1)c(=O)n2C` [LINAGLIPTIN] here?
**A.** 26.7 ×10⁻⁶ cm/s

**Q.** And the “inhibition (INH)” value [2]?
**A.** Not Active

**Q.** And the Papp B→A [3]?
**A.** 14.7 ×10⁻⁶ cm/s

**Q.** And the inhibition at 100 µM [4]?
**A.** 19.4%

**Q.** What about the Papp A→B [5] of the same compound?
**A.** 25.1 ×10⁻⁶ cm/s

**Q.** And the Drug uptake [6]?
**A.** 42.3 µM

**Q.** What about the Time [7] of the same compound?
**A.** 4.4 h

**Q.** What about the Papp B→A [8] of the same compound?
**A.** 27.4 ×10⁻⁶ cm/s

**Q.** And the “inhibition (INH)” value [9]?
**A.** 3.39%

**Q.** And the IC50 [10]?
**A.** 66.1 µM

From ChEMBL document CHEMBL3525903 (Drug Metab Dispos, 2013)
